The test system of assay [1] is PANC-1. As to the kind of experiment: Inhibition of autophagy in human PANC-1 cells cultured in nutrient-deprived medium assessed as accumulation of LC3-2 expression at 25 uM after 6 hrs by Western blot analysis relative to control. In kind it is functional.
For assay [2], the system named is PANC-1. As to the kind of experiment: Anti-austerity activity against nutrient-deprived human PANC-1 cells assessed as cell death incubated for 24 hrs by WST-8 assay. Type of assay: functional. In short, it runs like this:
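Human PANC-1 pancreatic cancer cells tested in parallel in nutrient-deprived medium (NDM) and in nutrient-rich DMEM. PC50 is the concentration that kills 50% of cells in NDM without toxicity in DMEM.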
On the technique in general: Tetrazolium assays rely on reduction of a dye to a coloured formazan, in cell work by metabolically active cells.

Consider `CCN(CC)CCCC(C)Nc1ccnc2cc(Cl)ccc12` (configuration not stated) [CHLOROQUINE], for which, in assay [1], the “fold change (FC)” value stood at 2.

On to `COc1cc(C[C@H]2C(=O)OC[C@@H]2Cc2ccc(OC)c(OC)c2)ccc1O` [ARCTIGENIN], for which, in assay [2], the PC50 is 0.83 µM.

The values above are taken from ChEMBL document CHEMBL4680108, “Ancistrolikokine E, a 5,8'-Coupled Naphthylisoquinoline Alkaloid, Eliminates the Tolerance of Cancer Cells to Nutrition Starvation by Inhibition of the Akt/mTOR/Autophagy Signaling Pathway” (2018).
